The text below walks through data of paper PMC3582828 (European journal of medicinal chemistry, 2012).

A word on the IC50: it is the concentration that inhibits the measured activity by half.

One series concerns the target PDE2 (Homo sapiens, UniProt O00408). Kind of series: PDE enzyme assay. The series is classed as biochemical. As to conditions: selectivity ratio IC50 PDE2 / IC50 PDE5.
The test system of series [1] is LTP in slices from APP/PS1 mice. Description: LTP in hippocampal slices from APP/PS1 mice. Also noted: species or system APP/PS1 mouse. As to conditions: 50 nM through bath solution for 10 min prior to θ-burst.
Another series addresses PDE4. Kind of series: PDE enzyme assay. The series is classed as biochemical. As to conditions: for IC50: read-out: PDE4 IC50, Data obtained by BPS Bioscience; for PDEX/PDE5 (PDE4): selectivity ratio IC50 PDE4 / IC50 PDE5. A digest of the protocol:
(§1)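 Each PDE was incubated at room temperature for 60 min in PDE assay buffer with 100 nM FAM-cGMP or FAM-cAMP substrate, 0.125 ng enzyme and test compound. A 1:100 binding-agent solution was then added for 60 min at room temperature.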

The subject of another series is PDE8. Kind of series: PDE enzyme assay. As to conditions: selectivity ratio IC50 PDE8 / IC50 PDE5. It is filed as biochemical.
In another series the target is PDE10 (Homo sapiens, UniProt Q9Y233). Description: PDE enzyme assay. It is filed as biochemical. As to conditions: selectivity ratio IC50 PDE10 / IC50 PDE5.
PDE10, sequence (Q9Y233 whole entry): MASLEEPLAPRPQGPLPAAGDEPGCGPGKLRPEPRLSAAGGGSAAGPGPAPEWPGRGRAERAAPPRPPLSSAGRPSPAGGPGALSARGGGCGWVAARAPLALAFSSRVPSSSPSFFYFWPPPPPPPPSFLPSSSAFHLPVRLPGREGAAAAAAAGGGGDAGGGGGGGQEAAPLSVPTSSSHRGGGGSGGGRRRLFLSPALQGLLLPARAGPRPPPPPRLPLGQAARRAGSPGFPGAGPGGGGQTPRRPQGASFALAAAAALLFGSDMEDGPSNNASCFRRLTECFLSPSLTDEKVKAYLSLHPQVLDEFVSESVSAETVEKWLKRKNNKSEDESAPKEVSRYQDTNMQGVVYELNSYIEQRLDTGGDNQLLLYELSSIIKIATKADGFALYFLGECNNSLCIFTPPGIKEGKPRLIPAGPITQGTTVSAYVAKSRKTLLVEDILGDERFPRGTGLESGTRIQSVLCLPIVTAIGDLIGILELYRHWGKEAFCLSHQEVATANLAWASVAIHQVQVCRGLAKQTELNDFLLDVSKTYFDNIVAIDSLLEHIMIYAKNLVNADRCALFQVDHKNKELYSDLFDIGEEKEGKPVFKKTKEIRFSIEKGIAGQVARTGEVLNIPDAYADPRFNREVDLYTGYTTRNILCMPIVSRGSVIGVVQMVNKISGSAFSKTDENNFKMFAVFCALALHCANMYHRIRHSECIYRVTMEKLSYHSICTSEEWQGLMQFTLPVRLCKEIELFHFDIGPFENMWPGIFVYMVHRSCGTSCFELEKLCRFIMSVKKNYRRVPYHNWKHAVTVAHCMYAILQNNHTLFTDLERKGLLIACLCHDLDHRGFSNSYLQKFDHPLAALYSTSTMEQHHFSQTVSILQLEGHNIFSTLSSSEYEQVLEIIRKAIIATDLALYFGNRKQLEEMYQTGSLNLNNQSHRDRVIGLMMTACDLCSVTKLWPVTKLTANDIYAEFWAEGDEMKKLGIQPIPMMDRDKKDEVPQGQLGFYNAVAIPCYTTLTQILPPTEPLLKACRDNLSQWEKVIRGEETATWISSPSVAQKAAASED
In a further series the target is PDE1. Kind of series: PDE enzyme assay. The series is classed as biochemical. As to conditions: for IC50: read-out: PDE1 IC50, Data obtained by BPS Bioscience; for PDEX/PDE5 (PDE1): selectivity ratio IC50 PDE1 / IC50 PDE5. The method in brief: as §1
The next series addresses PDE9 (Homo sapiens, UniProt O76083). Description: PDE enzyme assay. It is filed as biochemical. As to conditions: selectivity ratio IC50 PDE9 / IC50 PDE5.
The next series deals with PDE3. Description: PDE enzyme assay. As to conditions: for IC50: read-out: PDE3 IC50, Data obtained by BPS Bioscience; for PDEX/PDE5 (PDE3): selectivity ratio IC50 PDE3 / IC50 PDE5. It is filed as biochemical. A digest of the protocol:
as §1

In the next series the target is PDE7. Kind of series: PDE enzyme assay. It is filed as biochemical. As to conditions: for IC50: read-out: PDE7 IC50, Data obtained by BPS Bioscience; for PDEX/PDE5 (PDE7): selectivity ratio IC50 PDE7 / IC50 PDE5. A digest of the protocol: as §1
The target in a further series is PDE5 (Homo sapiens, UniProt O76074). Description: PDE enzyme assay. The series is classed as biochemical. As to conditions: ratio IC50 PDE5 / IC50 PDE5.
For the next series, the system named is APP/PS1 mice. Description: 2-day radial arm water maze. The series is classed as in vivo, APP/PS1 mouse. As to conditions: 3 mg/kg, i.p., for 3 weeks; 3–4 month old APP/PS1 mice; vehicle ~3 errors.
The target in another series is PDE11 (Homo sapiens, UniProt Q9HCR9). Description: PDE enzyme assay. The series is classed as biochemical. As to conditions: selectivity ratio IC50 PDE11 / IC50 PDE5.
PDE11, sequence (Q9HCR9 whole entry): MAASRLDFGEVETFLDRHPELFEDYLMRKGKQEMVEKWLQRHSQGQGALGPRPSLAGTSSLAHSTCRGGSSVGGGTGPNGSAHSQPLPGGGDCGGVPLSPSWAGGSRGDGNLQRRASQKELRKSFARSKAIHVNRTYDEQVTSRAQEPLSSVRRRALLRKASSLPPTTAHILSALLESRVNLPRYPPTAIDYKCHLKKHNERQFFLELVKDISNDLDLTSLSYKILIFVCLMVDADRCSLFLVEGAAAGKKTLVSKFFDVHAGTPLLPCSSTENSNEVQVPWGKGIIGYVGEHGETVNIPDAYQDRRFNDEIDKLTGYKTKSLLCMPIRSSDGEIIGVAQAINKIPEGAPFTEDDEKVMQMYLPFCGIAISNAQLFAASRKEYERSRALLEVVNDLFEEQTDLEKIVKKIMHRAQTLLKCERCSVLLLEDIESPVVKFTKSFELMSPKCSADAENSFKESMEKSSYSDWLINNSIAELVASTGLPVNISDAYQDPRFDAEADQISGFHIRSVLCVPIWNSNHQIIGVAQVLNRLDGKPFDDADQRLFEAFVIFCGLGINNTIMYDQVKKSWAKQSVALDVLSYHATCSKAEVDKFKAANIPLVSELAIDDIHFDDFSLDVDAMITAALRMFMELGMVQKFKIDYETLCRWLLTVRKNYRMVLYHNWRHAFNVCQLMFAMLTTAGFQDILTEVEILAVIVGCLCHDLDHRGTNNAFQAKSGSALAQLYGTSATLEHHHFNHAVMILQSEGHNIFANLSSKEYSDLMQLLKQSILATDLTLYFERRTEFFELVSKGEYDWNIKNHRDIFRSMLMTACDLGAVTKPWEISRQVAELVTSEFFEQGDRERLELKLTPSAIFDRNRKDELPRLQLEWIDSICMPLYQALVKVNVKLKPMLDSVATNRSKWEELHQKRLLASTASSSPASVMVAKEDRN
Series [2] can be described thus: Pharmacokinetics in mouse brain tissue and plasma. It is filed as in vivo, male BALB/c mice. The method in brief:
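Test compound was dosed at 50 mg/kg p.o. in 0.05% aqueous methylcellulose. Plasma (retro-orbital blood, heparin) and brain were taken at 0, 0.25, 0.5, 1, 2 and 4 h, with 3 mice per time point. Brain was rinsed in cold saline and homogenised in methanol. LC/MS/MS used an internal standard and 1/x2-weighted linear regression. Penetration was expressed as brain/plasma Cmax and AUC ratios.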

PDE9, sequence (O76083 whole entry): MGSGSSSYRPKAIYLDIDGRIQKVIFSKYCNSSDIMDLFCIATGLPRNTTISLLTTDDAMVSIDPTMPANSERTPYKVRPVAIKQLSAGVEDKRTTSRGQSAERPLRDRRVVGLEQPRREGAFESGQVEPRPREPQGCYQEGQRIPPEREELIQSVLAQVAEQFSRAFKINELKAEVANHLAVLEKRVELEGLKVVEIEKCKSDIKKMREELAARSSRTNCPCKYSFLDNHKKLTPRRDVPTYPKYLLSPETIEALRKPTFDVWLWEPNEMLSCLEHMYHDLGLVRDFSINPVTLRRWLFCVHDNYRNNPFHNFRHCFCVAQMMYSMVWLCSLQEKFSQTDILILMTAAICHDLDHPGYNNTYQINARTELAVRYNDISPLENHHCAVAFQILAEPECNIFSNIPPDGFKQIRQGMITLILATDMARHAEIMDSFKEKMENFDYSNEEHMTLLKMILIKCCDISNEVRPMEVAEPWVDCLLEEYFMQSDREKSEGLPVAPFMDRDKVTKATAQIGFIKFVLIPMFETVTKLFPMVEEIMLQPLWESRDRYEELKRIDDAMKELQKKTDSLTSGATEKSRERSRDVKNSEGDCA
PDE2, sequence (O00408 whole entry): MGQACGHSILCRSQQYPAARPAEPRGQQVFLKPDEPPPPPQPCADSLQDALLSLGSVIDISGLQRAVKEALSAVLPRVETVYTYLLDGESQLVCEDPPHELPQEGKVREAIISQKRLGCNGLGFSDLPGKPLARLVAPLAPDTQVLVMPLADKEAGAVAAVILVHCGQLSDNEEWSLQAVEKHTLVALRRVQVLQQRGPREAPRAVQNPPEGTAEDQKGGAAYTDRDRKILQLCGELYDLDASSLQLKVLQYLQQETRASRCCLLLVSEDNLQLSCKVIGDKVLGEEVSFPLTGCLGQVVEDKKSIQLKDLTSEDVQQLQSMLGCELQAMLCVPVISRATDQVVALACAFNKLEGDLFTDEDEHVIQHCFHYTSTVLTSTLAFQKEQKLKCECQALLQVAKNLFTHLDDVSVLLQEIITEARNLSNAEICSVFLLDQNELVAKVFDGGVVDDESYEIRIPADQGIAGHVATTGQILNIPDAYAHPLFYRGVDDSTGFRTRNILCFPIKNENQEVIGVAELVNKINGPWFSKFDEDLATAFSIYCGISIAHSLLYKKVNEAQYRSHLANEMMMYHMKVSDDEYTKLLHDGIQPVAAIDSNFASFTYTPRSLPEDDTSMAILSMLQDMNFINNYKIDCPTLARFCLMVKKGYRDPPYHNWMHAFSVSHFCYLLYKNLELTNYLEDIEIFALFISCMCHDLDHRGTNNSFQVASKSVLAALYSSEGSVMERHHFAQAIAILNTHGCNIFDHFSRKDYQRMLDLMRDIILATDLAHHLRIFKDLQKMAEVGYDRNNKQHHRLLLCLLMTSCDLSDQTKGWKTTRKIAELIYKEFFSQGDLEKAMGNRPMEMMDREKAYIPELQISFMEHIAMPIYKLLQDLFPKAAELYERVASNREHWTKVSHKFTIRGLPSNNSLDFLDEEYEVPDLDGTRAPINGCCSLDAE

Regarding `COc1ccc(CNc2c(CO)cnc3c(C4CC4)cc(C#N)cc23)cc1Cl` [7a, 4-[(3-chloro-4-methoxybenzyl)amino]-8-cyclopropyl-3-(hydroxymethyl) quinoline-6-carbonitrile], the “PDEX/PDE5 (PDE2)” value on PDE2 is on record as >10^4. For the same compound, the “Effect on LTP in WT slices” value in series [1] is listed as “no effect”. On PDE4, the 50% inhibitory concentration (IC50) was > 10 µM and the “PDEX/PDE5 (PDE4)” value is listed as >10^4. Further, the “PDEX/PDE5 (PDE8)” value with PDE8 is >10^4. On PDE10, the “PDEX/PDE5 (PDE10)” value is given as >10^4. In addition, on PDE1, the half-maximal inhibitory concentration (IC50) is > 10 µM and the “PDEX/PDE5 (PDE1)” value is recorded as >10^4. Also, on PDE9, the “PDEX/PDE5 (PDE9)” value is listed as >10^4. For the same compound, on PDE3, the IC50 was > 10 µM and the “PDEX/PDE5 (PDE3)” value is given as >10^4. Moreover, at PDE7, the 50% inhibitory concentration (IC50) is > 10 µM and the “PDEX/PDE5 (PDE7)” value is recorded as >10^4. The “PDEX/PDE5 (PDE5)” value at PDE5 amounted to 1. In addition, the “Errors in the 2-day RAWM test” value in the series on APP/PS1 mice is recorded as “less than 2 errors”. Further, the “PDEX/PDE5 (PDE11)” value on PDE11 is listed as >10^4. Besides, the “Blood brain barrier penetration” value in series [2] was “readily crosses the blood brain barrier”.
Take `COc1ccc(CNc2c(CO)cnc3c(N(C)C)cc(C#N)cc23)cc1Cl` [7b, 4-[(3-chloro-4-methoxybenzyl)amino]-8-(N,N-dimethylamino)-3-(hydroxymethyl) quinoline-6-carbonitrile]: the “PDEX/PDE5 (PDE2)” value on PDE2 was >10^4. Besides, on PDE4, the half-inhibitory concentration (IC50) is > 10 µM and the “PDEX/PDE5 (PDE4)” value is on record as >10^4. The “PDEX/PDE5 (PDE8)” value with PDE8 was >10^4. The “PDEX/PDE5 (PDE10)” value at PDE10 is recorded as >10^4. On PDE1, the IC50 is > 10 µM and the “PDEX/PDE5 (PDE1)” value was >10^4. Further, the “PDEX/PDE5 (PDE9)” value on PDE9 is on record as >10^4. Besides, on PDE3, the IC50 was > 10 µM and the “PDEX/PDE5 (PDE3)” value is recorded as >10^4. Also, on PDE7, the IC50 was > 10 µM and the “PDEX/PDE5 (PDE7)” value was >10^4. For the same compound, at PDE5, the “PDEX/PDE5 (PDE5)” value is listed as 1. For the same compound, the “PDEX/PDE5 (PDE11)” value at PDE11 is >10^4.
